Substitutions are numbered along the chain they refer to.
Tests used:
VCaP = test: Antiproliferative activity against human VCaP cells assessed as reduction in cell viability incubated for 6 days by CCK8 assay; format: functional, cell-based; details: 144 h
Outline: (§1)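 Cells seeded (2×10^4 per well for VCaP, 1–3×10^3 for the others) and compound added after 24 h as a 9-point, 3-fold serial dilution. Exposure 6 days, then CCK-8 for 1–4 h and absorbance at 450 nm. IC50 from curve fit, mean of at least two independent experiments run in duplicate.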

[1] = tested on: T1, Androgen receptor (Homo sapiens), P10275 [F877L]; test: Antagonist activity against human AR F876L mutant expressed in human PC3 cells assessed as inhibition of 1 nM R1881-induced transactivation incubated for 24 hrs by dual luciferase reporter gene assay; format: cell-based
T1 sequence (whole entry): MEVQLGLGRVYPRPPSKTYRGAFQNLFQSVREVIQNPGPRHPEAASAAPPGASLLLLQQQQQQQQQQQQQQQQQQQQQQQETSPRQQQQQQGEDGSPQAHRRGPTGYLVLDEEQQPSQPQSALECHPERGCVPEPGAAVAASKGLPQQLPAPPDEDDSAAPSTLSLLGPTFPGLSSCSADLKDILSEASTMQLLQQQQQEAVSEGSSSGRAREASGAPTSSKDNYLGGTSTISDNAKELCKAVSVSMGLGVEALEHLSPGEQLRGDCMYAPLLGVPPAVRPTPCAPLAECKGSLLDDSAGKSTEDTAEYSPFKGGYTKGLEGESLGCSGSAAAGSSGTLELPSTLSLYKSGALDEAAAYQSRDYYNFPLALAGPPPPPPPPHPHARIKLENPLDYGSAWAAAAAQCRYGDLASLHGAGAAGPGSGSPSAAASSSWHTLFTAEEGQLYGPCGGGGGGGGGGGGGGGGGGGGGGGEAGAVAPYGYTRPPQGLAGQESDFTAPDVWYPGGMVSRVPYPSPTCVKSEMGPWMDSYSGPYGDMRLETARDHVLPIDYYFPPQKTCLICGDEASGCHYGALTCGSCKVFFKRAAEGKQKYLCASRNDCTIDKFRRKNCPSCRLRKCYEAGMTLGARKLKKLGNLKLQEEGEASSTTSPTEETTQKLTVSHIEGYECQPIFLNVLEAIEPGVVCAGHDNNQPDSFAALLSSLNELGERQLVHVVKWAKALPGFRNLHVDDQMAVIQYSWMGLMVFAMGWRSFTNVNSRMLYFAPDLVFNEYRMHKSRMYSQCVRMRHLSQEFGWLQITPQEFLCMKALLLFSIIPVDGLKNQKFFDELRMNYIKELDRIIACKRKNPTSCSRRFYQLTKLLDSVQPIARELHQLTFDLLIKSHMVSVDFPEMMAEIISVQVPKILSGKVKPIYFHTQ
Outline: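 PC-3 cells in DMEM/F12 (1:1) with 5% charcoal-stripped FBS, cotransfected with 50 ng F876L AR plasmid and 50 ng AR luciferase reporter per well. 24 h post-transfection, compound plus 1 nM R1881 for 24 h. Firefly luminescence normalized to Renilla; mean ± SEM, n = 3.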

L02 = test: Antiproliferative activity against human L02 cells assessed as reduction in cell viability incubated for 6 days by CCK8 assay; format: cell-based; details: L02, 144 h; outline: as §1
CWR22R = test: Antiproliferative activity against human 22Rv1 cells assessed as reduction in cell viability incubated for 6 days by CCK8 assay; format: functional, cell-based; details: 22Rv1, 144 h; outline: as §1
[2] = biological target: T2, Androgen receptor (Homo sapiens) (UniProt P10275); test: Antagonist activity at androgen receptor in human VCaP cells assessed as inhibition of R1881-induced PSA mRNA expression after 24 hrs by qRT-PCR analysis; format: cell-based
T2 sequence (whole entry): T1 sequence (whole entry) with L877F
Outline: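 VCaP cells held 48 h in DMEM with 5% charcoal-stripped FBS, then 24 h with compound plus 0.2 nM R1881. TRIzol RNA extraction, cDNA synthesis, qRT-PCR for the target mRNA normalized to GAPDH; mean ± SD, n = 3.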

- IC50 (VCaP): 0.7 µM
- Activity [1]: Dose-dependent effect
- Activity [2]: Dose-dependent effect
SMILES: Cc1ccc(-c2c(C)noc2C)cc1Nc1ccc(C#N)c(Cl)c1
- IC50 (L02): 11.3 µM
- IC50 (CWR22R): 3.5 µM
